High-throughput results from PubChem BioAssay.
Shown is part of a subset that was picked to be rich in hits.
Lung fibro prol: blocks proliferation of human lung fibroblasts. 1.1% of 85,000 active. AID 719. LL 47 human lung fibroblast viability, ATP luminescence; hits give low values. viability, % at 10 µM;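 active = viability at or below 50% in the single dose screen; inactive = viability above 50%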;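 note: compound exposure lasted 72 h before the ATP readout; 100% = median luminescence of untreated cell-only wells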
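Signal: luminescent ATP detection, CellTiter-Glo; assay system: LL 47 human lung fibroblasts; input: 1,150 cells/well; incubation: overnight cell rest, 72 h compound treatment at 37 °C; measure: % viability versus median cells-only luminescence; medium: IMEM growth medium with 15% fetal bovine serum; dosing: compound addition at 0.1% DMSO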
H69AR growth 86K: blocks growth of human H69AR lung tumor cells | H69AR lung tumor viability, ATP luminescence, 72 h; hits give low values | viability, % at 10 µM | 6% of 85,000 active | AID 598;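 active = viability at or below 40%; inactive = viability above 40%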;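 note: multidrug resistant small cell line overexpressing MRP-1 efflux transporter; 100% = mean luminescence of untreated control wells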
HUVEC prolif 384: blocks proliferation of human endothelial cells; HUVEC proliferation, CellTiter-Glo luminescence, 72 h; hits give low values; viability, % at 10 µM (by protocol); 1.1% of 86,000 active;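 active = viability at or below 30%; inactive = viability above 30%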;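 note: 100% = median luminescence of DMSO-only cell control wells on each plate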
HCT116 bCat-KO: beta-catenin-lacking colon tumor cell growth suppression. HCT116 beta-catenin knockout viability, CellTiter-Glo, 60 h; hits give low values. viability, % at 10 µM. 1.5% of 140,000 active. AID 818;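 active = viability at or under a set limit, the compound median less 4 SD, cut at about 6% in these data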;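 note: 0% = Hyamine 1622 control at 20 µM and 100% = untreated cell control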
HCT116 PTEN-null: suppresses growth of cells with PTEN deletion; HCT116 PTEN-null viability, CellTiter-Glo, 60 h; hits give low values; viability, % at 10 µM; 1.2% of 140,000 active; AID 827;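 active = viability at or below a set limit, 4 SD under the median of all tested compounds, cut at about 3.7% in these data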;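 note: PTEN knockout HCT116 line with beta catenin targeted HCT116 as companion control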
* = called active by the depositor; . = not tested or not shown.

SMILES	Lung fibro prol	H69AR growth 86K	HUVEC prolif 384	HCT116 bCat-KO	HCT116 PTEN-null
COc1ccc(C(=O)NCc2nnc(SCC(=O)N3CCc4ccccc43)n2CCc2ccccc2)cc1	.	.	.	94	92
Cc1nn(Cc2ccc(Cl)cc2)c(C)c1NC(=O)CSc1nc2c(c(C(F)(F)F)n1)CCc1ccccc1-2	.	.	.	15	3.5*
CN1CC=C2C(C#N)=C(N)C(C#N)(C#N)[C@H](c3ccoc3)[C@H]2C1	95	56	104	76	69
O=C(OCC(=O)N1CCN(C(=O)c2ccco2)CC1)C1=COCCO1	100	111	91	101	110
CCc1nnc(NC(=O)c2ccc(S(=O)(=O)N(CC(C)C)CC(C)C)cc2)o1	57	25*	47	23	18
CCCCc1oc2ccccc2c1C(=O)c1cc(I)c(OCCN(CC)CC)c(I)c1	90	2.1*	17*	13	17
CCOc1cc(C(=O)OCC(=O)Nc2cc(C)on2)cc(OCC)c1OCC	108	79	69	90	98
COc1ccc(NC(=O)c2cc(-c3ccccc3)oc2C)cc1	.	.	.	101	98
O=C(Nc1ccc(N2CCOCC2)c(Cl)c1)c1cc(F)c(F)cc1Cl	105	72	97	65	58
Cc1ccccc1OCC(=O)OCC(=O)NCc1cccs1	.	.	.	107	91
c1ccc(Cc2nnc(-c3ccccc3)o2)cc1	9.6*	92	32	59	58
Cc1ccccc1NC(=S)NNc1ncc(C(F)(F)F)cc1Cl	.	.	.	82	81
CCn1cnc2c1c(=O)n(CC(=O)Nc1ccc3c(c1)OC(F)(F)O3)c(=O)n2Cc1ccccc1	84	32*	86	89	73
O=C(Nc1ccc(F)cc1)c1nsc(Cl)c1Cl	100	37*	87	84	81
Cc1oc(-c2ccc(Cl)cc2)nc1CN1CCC(C(=O)N2CCN(Cc3ccccc3)CC2)CC1	82	83	16*	2.0*	7
Cn1c(SCC(=O)Nc2cccc(Br)c2)nnc1-c1cc2ccccc2o1	57	97	92	2.6*	2.2*
CN1CCN(c2ccc(Cl)cc2NC(=O)c2nn(-c3ccccc3)c(=O)c3ccccc23)CC1	97	4.9*	82	80	70
COc1ccc(CC(=O)Nc2ccc(C(=O)Nc3ccccc3C(=O)O)cc2)cc1OC	.	.	.	98	107
CCCC(=O)NC(c1cccs1)c1cc([N+](=O)[O-])c2cccnc2c1O (stereo not drawn)	.	.	.	5.5*	4
Cc1nn(-c2ccc(Cl)cc2)c2sc(C(=O)N3CCN(c4ccccn4)CC3)cc12	96	21*	36	92	95
Cc1ccc(C)c(/C=C/C(=O)c2ccccc(=O)c2O)c1	.	.	.	12	8
Cc1noc2ncnc(Sc3c(Cl)cccc3Cl)c12	49*	16*	52	11	8
Cn1nc(CC(=O)Nc2ccc(N3CCN(C(=O)OC(C)(C)C)CC3)cc2)c2ccccc2c1=O	96	37*	70	1.2*	1.1*
Nc1nc(-c2ccccc2)cc(-c2ccccc2O)n1	81	42	17*	17	17
O=C(Oc1cccc([N+](=O)[O-])c1)c1cc(-c2ccccc2)nc2ccccc12	.	.	.	102	85
SMILES	Lung fibro prol	H69AR growth 86K	HUVEC prolif 384	HCT116 bCat-KO	HCT116 PTEN-null
Oc1c(CN2CCCCC2)cc(Br)c2cccnc12	.	.	.	1.7*	1.4*
Cc1cc(C)c(C(=O)COC(=O)CCNS(=O)(=O)c2c(Cl)cccc2Cl)cc1C	.	.	.	100	106
CCCn1nc(C(=O)N2CC(=O)Nc3ccccc32)c2ccccc2c1=O	63	25*	55	31	27
CCOC(=O)c1oc2ccc(S(=O)(=O)n3nc(-c4ccc(OC)cc4)cc3N)cc2c1C	79	27*	74	21	26
Cc1cc(OCc2nc(-c3ccc(NC(=O)c4cccnc4)cc3)no2)ccc1Cl	.	.	.	52	70
O=C(Cn1c(C(=O)N2CCN(C3CCCC3)CC2)cc2sccc21)c1ccccc1	89	90	94	75	71
Cc1csc(NC(=O)c2c(O)c3cccc4c3n(c2=O)CCC4)n1	96	36*	128	.	.
Cc1c(C(=O)NCc2cccs2)oc2ccc(S(=O)(=O)N3CCOCC3)cc12	92	77	80	103	110
O=C(Nc1ccc2nn(-c3ccccc3)nc2c1)c1ccc(Br)o1	74	30*	57	74	93
COC(=O)c1sc(NC(C)=O)c(C(=O)OC)c1C	95	92	88	93	88
O=C(NC1CCCCC1)C1CC=CCC1C(=O)OCC(Cl)=C(Cl)Cl (stereo not drawn)	97	92	111	101	94
CCn1c(Sc2ccc(N)cc2Cl)nc2ccccc21	94	34*	108	69	58
O=C(NCCN1C(=O)S/C(=C\c2cccs2)C1=O)[C@H](Cc1ccccc1)N1C(=O)c2ccccc2C1=O	.	.	.	93	105
CCC(=O)NC(C)C(c1cccs1)N1CCOCC1 (stereo not drawn)	97	105	99	.	.
COc1nc(Nc2ccc(O)cc2)nc(OC(C(F)(F)F)C(F)(F)F)n1	92	87	95	85	75
COC(=O)c1cccnc1NC(=S)NNC(=O)c1ccccc1	99	82	89	104	89
CCCCCC(=O)N(O)C1CC(=O)N(c2ccccc2)C1=O (stereo not drawn)	101	35*	97	74	76
O=C1COC(c2ccccc2)C2CCCCN12 (stereo not drawn)	.	.	.	87	81
CNC(=O)c1c(O)c2cccc3c2n(c1=O)CC3	95	103	102	.	.
O=C(Nc1ccc(Cl)c(Cl)c1)C1=Cc2ccccc2OC1	92	16*	35	2.6*	2.6*
COc1ccccc1NC(C)C(=O)Nc1ccc(C(C)=O)cc1 (stereo not drawn)	.	.	.	99	101
Cc1ccc(-n2c(O)c(C=Nc3ccc4c(c3)OCO4)c3ccccc3c2=O)cc1C	.	.	.	2.0*	2.4*
Cc1ccc2oc(-c3cccc(NC(=S)NC(=O)/C=C/c4ccco4)c3)nc2c1	.	.	.	60	53
O=C(CSc1ccc(-c2ccco2)nn1)c1ccccc1	.	.	.	82	81
Cc1ccc(S(=O)(=O)CCC(=O)N2CCN(c3ccc(Cl)cc3)CC2)cc1	100	78	118	52	71
CCN1C(=O)/C(=C2\C=Cc3ccccc3N2CC)SC1=S	.	.	.	96	85
COc1ccc(NC(=O)CSc2nc3ccccc3c(=O)n2-c2ccc3c(c2)OCO3)c(OC)c1	120	9.4*	76	62	76
COc1ccccc1NC(=O)CCn1c(=O)sc2ccccc21	104	74	97	101	98
